Reference: article PMC4831585 (Journal of the American Chemical Society, 2015)
Ends that are not written are not given here.

Experiments:
[1] = target: T1, wt-MoaA (Staphylococcus aureus, UniProt P69848); assay: Anaerobic ITC, wt-MoaA; type: binding
Procedure, shortened: (§1)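 His6-tagged S. aureus MoaA (wild type or GG-motif point mutants) was expressed in E. coli, purified and reconstituted anaerobically. […] Run as 29 injections at 24 °C, 307 rpm, with degassed buffer-only control titration.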

[2] = system: MoaA GG-motif mutants; assay: MoaA/MoaC coupled assay / peptide rescue, MoaA GG-motif mutants; type: biochemical, Staphylococcus aureus; details: for increase of Km over wt-MoaA: GG-motif mutants with 500 μM 11-mer peptide vs wt-MoaA
[3] = target: T2, G340A-MoaA (Staphylococcus aureus, UniProt P69848, G340A); assay: MoaA/MoaC coupled assay; type: biochemical; details: for activity restoration lower than the 11-mer peptide: G340A-MoaA, peptide 200 μM (Figure 4A)
[4] = target: T2, G340A-MoaA; assay: Abortive SAM cleavage; type: biochemical; details: G340A-MoaA with 11-mer wt peptide, 5′-dA vs cPMP amounts; triplicate, SD
[5] = target: MoaA G339A (Staphylococcus aureus, UniProt P69848, G339A); assay: Anaerobic ITC, G339A-MoaA; type: binding
Procedure, shortened: as §1

[6] = target: T1, wt-MoaA; assay: Abortive SAM cleavage; type: biochemical; details: 5′-dA vs cPMP amounts, triplicate, SD
[7] = target: T3, MoaA G340A (Staphylococcus aureus, UniProt P69848, G340A); assay: Anaerobic ITC, G340A-MoaA; type: binding
T3 sequence (P69848 1-340 G340A): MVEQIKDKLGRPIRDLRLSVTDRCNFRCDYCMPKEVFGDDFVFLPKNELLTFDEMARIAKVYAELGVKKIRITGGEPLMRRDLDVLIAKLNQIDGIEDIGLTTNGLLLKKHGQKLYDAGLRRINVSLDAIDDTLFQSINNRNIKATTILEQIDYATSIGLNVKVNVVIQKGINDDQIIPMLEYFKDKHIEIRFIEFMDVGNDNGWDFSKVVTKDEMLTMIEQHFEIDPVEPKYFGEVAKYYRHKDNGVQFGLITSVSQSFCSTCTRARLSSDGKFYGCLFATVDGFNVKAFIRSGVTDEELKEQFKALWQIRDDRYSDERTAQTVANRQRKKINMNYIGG
Procedure, shortened: as §1

[8] = target: T1, wt-MoaA; details: [3′-D]GTP vs GTP as substrate; wt-MoaA reaction; cited from earlier work
[9] = target: R330A/K331A/K332A-MoaA (Staphylococcus aureus, UniProt P69848, K331A/K332A/R330A); assay: MoaA/MoaC coupled assay / peptide rescue, R330A/K331A/K332A-MoaA; type: biochemical; details: for activity restoration by peptide: peptide 200 μM (Figure 4A)
[10] = target: D198A-MoaA (Staphylococcus aureus, UniProt P69848, D198A); type: biochemical; details: without peptide; coupled assay
[11] = with 500 μM 11-mer wt peptide, coupled assay with MoaC, pH 7.6, 25 °C

Q: Which Kd [1] does the source give for Nc1nc2c(ncn2[C@@H]2O[C@H](COP(=O)(O)OP(=O)(O)OP(=O)(O)O)[C@@H](O)[C@H]2O)c(=O)[nH]1 [GTP, Guanosine 5′-triphosphate] here?
A: 5 ± 3 µM

Q: What about the “increase of Km over wt-MoaA” value [2] of the same molecule?
A: 2–17 fold

Q: And the Km [3, 11]?
A: 7.7 ± 3.8 µM

Q: What about the kcat [3, 11] of the same molecule?
A: 0.000783 ± 5e-05 s⁻¹

Q: And the “uncoupling (abortive SAM cleavage relative to cPMP formation)” value [4]?
A: 8.2 ± 4.8%

Q: And the Kd [5]?
A: 0.46 ± 0.01 µM

Q: What about the “uncoupling (abortive SAM cleavage relative to cPMP formation)” value [6] of the same molecule?
A: 4.1 ± 2.7%

Q: What about the Kd [7] of the same molecule?
A: 5.2 ± 2.3 µM

Q: Which results are given for C[S+](CC[C@H](N)C(=O)[O-])C[C@H]1O[C@@H](n2cnc3c(N)ncnc32)[C@H](O)[C@@H]1O (stereo partly drawn) [SAM, S-adenosyl-L-methionine]?
A: Kd [1]: 1.7 ± 0.6 µM; increase of Km over wt-MoaA [2]: 7–18 fold; Km [3, 11]: 37 ± 14 µM; Kd [5]: > 90 µM; Kd [7]: > 90 µM

Q: Which KIE [8] does the source give for [2H][C@@]1(O)[C@@H](COP(=O)(O)OP(=O)(O)OP(=O)(O)O)O[C@@H](n2cnc3c(=O)[nH]c(N)nc32)[C@@H]1O [[3′-D]GTP] here?
A: 1.28 ± 0.05

Q: What about the “uncoupling (abortive SAM cleavage relative to cPMP formation)” value [4] of the same molecule?
A: 25 ± 6.7%

Q: What about the “uncoupling (abortive SAM cleavage relative to cPMP formation)” value [6] of the same molecule?
A: 5.5 ± 3.0%

Q: What does the source list for INMNYIGG [8-mer]?
A: activity restoration by peptide [9]: No significant activity restoration; activity restoration lower than the 11-mer peptide ([3]; coupled assay): 10 fold

Q: Which results are given for NYIGG [5-mer]?
A: activity restoration by peptide [9]: No significant activity restoration; activity restoration lower than the 11-mer peptide ([3]; coupled assay): 100 fold

Q: With RKKINMNYIGA as the molecule, how does the “restoration of MoaA activity by GG-motif mutated peptide” value ([2]; even at 1.0 mM peptide concentration, coupled assay (Figure 3A)) read?
A: did not restore the MoaA activity

Q: For RKKINMNYIGG [11-mer wt peptide], which Kd ([9]; Kd (peptide titration, figure legend), Figure 4B, nonlinear fit to Hill equation) is on record?
A: 172 µM

Q: And the Kd ([3]; KD (peptide titration, figure legend), Figure 3C, nonlinear fit to the Hill equation, coupled assay)?
A: 151 µM

B1: D198A-MoaA: S. aureus MoaA variant with D198A mutation in Loop 14 (protein)
chain: MVEQIKDKLGRPIRDLRLSVTDRCNFRCDYCMPKEVFGDDFVFLPKNELLTFDEMARIAKVYAELGVKKIRITGGEPLMRRDLDVLIAKLNQIDGIEDIGLTTNGLLLKKHGQKLYDAGLRRINVSLDAIDDTLFQSINNRNIKATTILEQIDYATSIGLNVKVNVVIQKGINDDQIIPMLEYFKDKHIEIRFIEFMAVGNDNGWDFSKVVTKDEMLTMIEQHFEIDPVEPKYFGEVAKYYRHKDNGVQFGLITSVSQSFCSTCTRARLSSDGKFYGCLFATVDGFNVKAFIRSGVTDEELKEQFKALWQIRDDRYSDERTAQTVANRQRKKINMNYIGG
Q: Which “activity of mutant relative to wt-MoaA” value [10] does the source give for B1 here?
A: 8 % the activity of wt-MoaA

B2: R330A/K331A/K332A-MoaA (protein)
chain: MVEQIKDKLGRPIRDLRLSVTDRCNFRCDYCMPKEVFGDDFVFLPKNELLTFDEMARIAKVYAELGVKKIRITGGEPLMRRDLDVLIAKLNQIDGIEDIGLTTNGLLLKKHGQKLYDAGLRRINVSLDAIDDTLFQSINNRNIKATTILEQIDYATSIGLNVKVNVVIQKGINDDQIIPMLEYFKDKHIEIRFIEFMDVGNDNGWDFSKVVTKDEMLTMIEQHFEIDPVEPKYFGEVAKYYRHKDNGVQFGLITSVSQSFCSTCTRARLSSDGKFYGCLFATVDGFNVKAFIRSGVTDEELKEQFKALWQIRDDRYSDERTAQTVANRQAAAINMNYIGG
Q: Which “activity of mutant relative to wt-MoaA” value ([9]; without peptide) does the source give for B2 here?
A: 8 % the activity of wt-MoaA
